Published values collected from several papers.
Protocols differ between the studies behind these lines.

SMILES | host | matrix | route | dose | notes | endpoint | value
CC(C)(C)[C@H](NC(=O)[C@H](CCONC(=N)N)NC(=O)Cc1ccc(CNC(=N)N)cc1)C(=O)N[C@@H](CCONC(=N)N)C(=O)NCc1ccc(C(=N)N)cc1 | male Sprague-Dawley rat | plasma | intraperitoneal | 2.5 mg/kg | – | AUC(0-inf) | 9640 ng·h/mL
CN(C)C(=O)Oc1cc(OC(=O)N(C)C)cc(-c2cc3ccc(O)cc3o2)c1 | male rat | plasma | oral | 5 mg/kg | – | AUC(0-inf) | 26.2 ng·h/mL
O=C([O-])C(=O)[O-].[NH-][C@@H]1CCCC[C@H]1[NH-].[Pt+4] (relative stereo) | rat | plasma | oral | 10 mg/kg | – | AUC(0-t) | 111 ng·h/mL
Cl.Cl.O=C(CCN1CCCCC1)c1ccc(-c2ccc(C(=O)CCN3CCCCC3)cc2)cc1 | Sprague-Dawley rat | plasma | intravenous | 5 mg/kg | – | AUC(0-t) | 251 ng·h/mL
CCCCCn1cc(C(=O)Nc2cccc3ccccc23)c2ccccc21 | male Long-Evans rat | plasma | intraperitoneal | 3 mg/kg | – | AUC(0-inf) | 5960 ng·h/mL
[2H]C([2H])([2H])n1cc2cc(Nc3nc(=O)n(Cc4ncn(C)n4)c(=O)n3Cc3cc(F)c(F)cc3F)c(Cl)cc2n1 | male Sprague-Dawley rat | plasma | intravenous | 5 mg/kg | – | AUC(0-t) | 89900 ng·h/mL
CCCCCn1nc(C(=O)Nc2cccc3ccccc23)c2ccccc21 | male Long-Evans rat | plasma | intraperitoneal | 3 mg/kg | – | AUC(0-inf) | 314 ng·h/mL
[2H]C([2H])(c1cc(F)c(F)cc1F)n1c(=O)n(Cc2ncn(C)n2)c(=O)[nH]/c1=N\c1cc2cn(C)nc2cc1Cl | male Sprague-Dawley rat | plasma | oral | 25 mg/kg | – | AUC(0-t) | 451000 ng·h/mL
CCC[C@@](N)(CO)CCc1ccc(OCCCCCC(C)C)cc1 | rat | plasma | oral | 10 mg/kg | – | AUC(0-t) | 1.44 µM·h
CCCCCCCC(=O)N[C@@H](CCCCN)C(=O)N[C@@H](CCCCN)C(=O)N[C@@H](C)C(=O)N[C@@H](CC(C)C)C(=O)N[C@@H](CCCCN)C(=O)N[C@@H](CC(C)C)C(=O)N[C@@H](C)C(=O)N[C@@H](CCCCN)C(=O)N[C@@H](CCCCN)C(=O)N1CCC[C@H]1C(=O)N[C@@H](CC(C)C)C(=O)N[C@@H](CCCCN)C(=O)N[C@@H](CC(C)C)C(=O)N[C@@H](CC(C)C)C(=O)N[C@@H](CCCCN)C(N)=O | male Sprague-Dawley rat | blood | intravenous | 3 mg/kg | infusion | AUC(0-inf) | 273 ng·h/mL
Cn1cnc(Cn2c(=O)[nH]/c(=N\c3cc4cn(C)nc4cc3Cl)n(Cc3cc(F)c(F)cc3F)c2=O)n1 | male Sprague-Dawley rat | plasma | oral | 25 mg/kg | – | AUC(0-t) | 515000 ng·h/mL
N=c1c2c(-c3ccccc3)c(-c3ccccc3)n(Cc3ccccc3)c2ncn1[C@H]1CC[C@H](O)CC1 | male Sprague-Dawley rat | plasma | oral | 2 mg/kg | single dose | AUC(0-inf) | 1500 ng·h/mL
COC(=O)C(NC(=O)c1cn(CCCCCF)c2ccccc12)C(C)(C)C (stereo not shown) | male Sprague-Dawley rat | plasma | subcutaneous | 50 µg/kg | – | AUC(0-t) | 8.61 ng·h/mL
